Activity, inhibition and viability data for one compound are collected here from ChEMBL document CHEMBL4765333, “Novel NO-releasing scopoletin derivatives induce cell death via mitochondrial apoptosis pathway and cell cycle arrest” (Eur J Med Chem, 2020).

Assay [1] concerns MDA-MB-231. As to the kind of experiment: Induction of cell cycle arrest in human MDA-MB-231 cells assessed as accumulation at S phase at 1 uM measured after 24 hrs by propidium iodide staining based flow cytometric method (reference value: 36.25%). It counts as functional. A general note: Flow cytometry measures light scatter and fluorescence of single cells or particles in a stream.

The nature of assay [2]: Antiproliferative activity against human MDA-MB-231 cells assessed as inhibition of cell proliferation rate at 4 uM measured after 48 hrs by MTT assay. It counts as functional. The conditions noted are these: MDA-MB-23. In a few lines:
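MDA-MB-231 cells in DMEM with 10% FBS, ~5,000 cells/well, 24 h attachment, then compound for 48 h at 37°C, 5% CO2. MTT 0.5 mg/ml final for 4 h, DMSO solubilization, absorbance 570 nm; inhibition relative to untreated cells; experiments done three times.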
On the technique in general: Tetrazolium dyes change colour on reduction, which living cells bring about.

Assay [3] has as its system MDA-MB-231. Put plainly: Induction of cell cycle arrest in human MDA-MB-231 cells assessed as accumulation at G0/G1 phase at 1 uM measured after 24 hrs by propidium iodide staining based flow cytometric method (reference value: 45.71%). It counts as functional.
Assay [4] has as its system MDA-MB-231. As to the kind of experiment: Induction of apoptosis in human MDA-MB-231 cells assessed as viable cells at 1 uM after 24 hrs by Annexin V/propidium iodide based flow cytometric analysis (reference value: 99%). It counts as functional. The conditions noted are these: read-out: Activity. In a few lines:
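MDA-MB-231 cells (2×10^5/well) attached 24 h, then treated 24 h with 1, 1.5, 2 or 3 µM, DMSO as control. Cells harvested, PBS-washed, resuspended in binding buffer, stained with Annexin V and PI for 30 min at 37°C in the dark, and analysed by flow cytometry for quadrant percentages; three experiments.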

Assay [5] relates to MDA-MB-231. Put plainly: Induction of apoptosis in human MDA-MB-231 cells assessed as downregulation of Bcl-2 expression at 1.5 to 6 uM measured after 8 hrs by Western blot analysis. It is filed as functional, cell-based. The conditions noted are these: dose 1.5-6 µM. In a few lines:
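MDA-MB-231 cells (8×10^5 per 60 mm dish) attached 24 h, then exposed 8 h to 1.5, 3 or 6 µM, DMSO as control. Lysates quantified by BCA; 30 µg protein run on 4–20% SDS-PAGE, transferred to PVDF, probed for Bcl-2, Bax, Bad, cleaved caspase-9, cleaved caspase-3 and PARP, with ECL detection. Densitometric relative levels; three experiments.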

Assay [6] has as its system MDA-MB-231. As to the kind of experiment: Induction of cell cycle arrest in human MDA-MB-231 cells assessed as accumulation at S phase at 2 uM measured after 24 hrs by propidium iodide staining based flow cytometric method (reference value: 36.25%). It counts as functional.

Activity calls are given as the source filed them. The calls are words filed in the database; no cut-off is given here.

The inhibition is the drop in the measured response relative to a control, in per cent. Take `COc1cc2cc(N)c(=O)oc2cc1OCCCOc1no[n+]([O-])c1S(=O)(=O)c1ccccc1`: the Activity with MDA-MB-231 [1] was 28.05%; in the assay with MDA-MB-231 [3], 43.06%; with MDA-MB-231 [6] it was 20.82%. Further, the inhibition at 4 µM in assay [2] amounted to 91.2%. Moreover, the viability at 1 µM with MDA-MB-231 [4] worked out at 87.9%. Moreover, the result in the assay on MDA-MB-231 [5] was Active.
